# Measurements published in ChEMBL document CHEMBL3124791 (J Med Chem, 2014).
# Calls of active or inactive are those of the source. The rule behind the calls is not given here.
# What was measured:
# Mus musculus [1] = assay: Toxicity in athymic Balb/c nu/nu mouse xenografted with human MCF7 cells assessed as death at 4 mg/kg, iv administered as Q3D X 6 regimen; type: organism-based; design: dose 4 mg/kg, route intravenous; settings: in vivo
# Method in brief: (§1)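 At 100–300 mm3 tumors, mice sorted into treated and control groups (n = 7). Dosing 4 mg/kg i.v. every 3 days; vehicle 5% PEG400/PBS. Stopped when control tumors reached about 1500 mm3; tumors excised and weighed. Inhibitory rate = [1 − mean treated/control tumor weight] × 100; body weight and deaths recorded.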
# Mus musculus [2] = assay: Toxicity in athymic Balb/c nu/nu mouse xenografted with human MCF7 cells assessed as change in body weight at 4 mg/kg, iv administered as Q3D X 6 regimen (reference value: 0.10%); type: organism-based; design: dose 4 mg/kg, route intravenous; settings: in vivo; method in brief: as §1
# MCF7 = assay: Antitumor activity against human MCF7 cells xenografted in athymic Balb/c nu/nu mouse assessed as tumor growth inhibition at 4 mg/kg, iv administered as Q3D X 6 regimen; type: functional; method in brief: as §1
# DU-145 = assay: Cytotoxicity against human DU145 cells by SRB assay; type: functional
# Method in brief: (§2)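 Sulforhodamine B growth assay across A-549, KB, P-gp-expressing KBvin and DU145 lines. […] Mean ± SD, at least triplicate.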
# [3] = Cytotoxicity against human KBVIN cells by SRB assay; type: functional; method in brief: as §2
# A549 [4] = assay: Cytotoxicity against human A549 cells by SRB assay; type: functional; method in brief: as §2
# KB = assay: Cytotoxicity against human KB cells by SRB assay; type: functional; method in brief: as §2
# Tubulin (Homo sapiens) [5] = molecular target: T1, Tubulin (Homo sapiens) (UniProt P68371+Q9H4B7+P0DPH7+P68366+Q13509+Q71U36+P04350+Q3ZCM7+P07437+P68363+Q9BQE3+Q6PEY2+Q13885+Q9BVA1+Q9BUF5); assay: Displacement of [3H]colchine from tubulin (unknown origin) at 5 uM after 10 mins; type: protein-complex assay
# Tubulin (Homo sapiens) [6] = molecular target: T1, Tubulin (Homo sapiens); assay: Displacement of [3H]colchine from tubulin (unknown origin) at 1 uM after 10 mins; type: protein-complex assay
# Liver microsome = assay: Half life in human liver microsomes at 1 uM by LC-MS analysis; type: ADME
# [7] = Aqueous solubility of the compound in phosphate buffer at pH 7.4 after 4 hrs by HPLC-UV method; type: physicochemical; settings: pH 7.4, 4 h
# Tubulin = assay: Inhibition of tubulin (unknown origin) polymerization incubated for 15 mins prior to GTP addition measured after 20 mins by turbidimetry; type: protein-complex assay, Homo sapiens
# A549 [8] = assay: Cell cycle arrest in human A549 cells assessed as accumulation at G2/M phase after 24 hrs by propidium iodide staining-based FACS analysis; type: functional
# A549 [9] = assay: Cell cycle arrest in human A549 cells assessed as accumulation at G2/M phase at 300 nM after 24 hrs by propidium iodide staining-based FACS analysis; type: functional
# Canis lupus familiaris [10] = species on record: Canis lupus familiaris; assay: Competitive inhibition of dog brain tubulin using BODIPY FL-vinblastine as substrate at 30 to 100 uM incubated for 30 mins prior to substrate addition measured after 30 mins by fluorescence assay
# Method in brief: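 Tubulin 4 μM from fresh dog brain in 25 mM PIPES pH 6.8, 1 mM EGTA, 3 mM MgCl2, preincubated with compound (10, 30, 100 μM) 30 min at 37 °C. BODIPY FL-vinblastine 2 μM then added for another 30 min. Fluorescence (ex 470/em 515 nm) decrease converted to % inhibition. Mean ± SD of at least three independent experiments.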
# Canis lupus familiaris [11] = species on record: Canis lupus familiaris; assay: (§3) Competitive inhibition of dog brain tubulin using colchicine as substrate incubated for 45 mins prior to substrate addition measured after 45 mins by fluorescence assay
# Method in brief: (§4)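 Dog brain tubulin 4 μM in 25 mM PIPES pH 6.8, 1 mM EGTA, 3 mM MgCl2, preincubated with compound (0.1–10 μM) 45 min at 37 °C. […] Mean ± SD, at least three replicates.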
# [12] = as §3; design: species or system Canis lupus familiaris; method in brief: as §4
# Tubulin (Homo sapiens) [13] = molecular target: T1, Tubulin (Homo sapiens); assay: Inhibition of tubulin polymerization in human A549 cells assessed as disappearance of microtubule network at 3 nM after 24 hrs by Hoechst 33342 staining-based immunocytochemistry relative to control; type: cell-based
# Method in brief: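 A549 cells exposed to compound 24 h (0.1% DMSO control), fixed in 4% paraformaldehyde, permeabilized with 0.1% Triton X-100, blocked with 5% BSA. Stained with anti-α-tubulin (1:2000, 2 h) and a fluorescent anti-mouse secondary (1 h), nuclei with Hoechst 33342. Imaged at 20× for microtubule network loss.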
# A549 [14] = assay: Cell cycle arrest in human A549 cells assessed as accumulation at G2/M phase at 3 nM after 24 hrs by propidium iodide staining-based FACS analysis; type: functional
# Method in brief: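 A549 cells treated 24 h (0.1% DMSO control), washed in PBS, fixed in 70% ice-cold ethanol at 4 °C for 24 h. RNase (0.05 mg/mL, 37 °C, 30 min), then propidium iodide 0.05 mg/mL for 30 min at rt in the dark. Cell-cycle distribution read by flow cytometry.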
# Canis lupus familiaris [15] = species on record: Canis lupus familiaris; settings: 10 uM
# Tubulin (Homo sapiens) [16] = molecular target: T1, Tubulin (Homo sapiens); assay: Inhibition of tubulin polymerization in human A549 cells assessed as disappearance of microtubule network at 100 nM after 24 hrs by Hoechst 33342 staining-based immunocytochemistry relative to control; type: cell-based
SMILES,GI50 (DU-145) [nM],GI50 [3] [nM],GI50 (A549 [4]) [nM],GI50 (KB) [nM],other results
COc1ccc2c(c1)CCCN2c1nc(Cl)nc2ccccc12,–,–,–,–,Activity (Mus musculus [1]): Non-toxic; Activity (Mus musculus [2]): -7.9%; inhibition in vivo at 4 mg/kg (MCF7): 22.9%
COc1ccc2c(c1)OCCN2c1nc(C)nc2ccccc12,198,169,189,211,–
COc1ccc2c(c1)C(=O)CCN2c1nc(C)nc2ccccc12,21,21,24,19,inhibition (Tubulin (Homo sapiens) [5]): 87%; inhibition (Tubulin (Homo sapiens) [6]): 56%; t1/2 (Liver microsome): 20.89 min; solubility [7]: 1.21 µg/mL; IC50 (Tubulin): 940 nM
COc1ccc2c(c1)OCCN2c1nc(Cl)nc2ccccc12,169,195,199,153,–
COc1ccc2c(c1)CCCN(c1nc(Cl)nc3ccccc13)C2,6810,5450,7570,11300,–
COc1ccc2c(c1)C(O)CCN2c1nc(C)nc2ccccc12 (centres undefined),–,17,19,18,inhibition (Tubulin (Homo sapiens) [5]): 94%; inhibition (Tubulin (Homo sapiens) [6]): 75%; t1/2 (Liver microsome): 42.44 min; solubility [7]: 8.72 µg/mL; IC50 (Tubulin): 970 nM
COc1cc2c(c(OC)c1OC)-c1ccc(OC)c(=O)cc1[C@@H](NC(C)=O)CC2,–,–,–,–,Activity (A549 [8]): Dose-dependent effect; Activity (A549 [9]): Active
COc1ccc2c(c1)CCCN2c1nc(C)nc2ccccc12,–,–,–,–,Activity (Mus musculus [2]): -15.7%; inhibition in vivo at 4 mg/kg (MCF7): 47.3%
Cc1ccc2c(c1)CCCN2c1nc(Cl)nc2ccccc12,57,46,43,48,–
Cc1ccc2c(c1)CCCN2c1nc(C)nc2ccccc12,187,176,211,204,–
COc1ccc2c(c1)CCCCN2c1nc(Cl)nc2ccccc12,165,197,191,227,–
COc1ccc2c(c1)NC(=O)CN2c1nc(C)nc2ccccc12,1.9,2.2,3.2,2.3,inhibition (Canis lupus familiaris [10]): inactive; Activity (Mus musculus [1]): Toxic; inhibition (Canis lupus familiaris [11]): Dose-dependent effect; IC50 [12]: 550 nM; Activity (A549 [8]): Dose-dependent effect; inhibition (Tubulin (Homo sapiens) [5]): 99%; inhibition (Tubulin (Homo sapiens) [13]): Active; inhibition (Tubulin (Homo sapiens) [6]): 93%; t1/2 (Liver microsome): 54.81 min; Activity (A549 [14]): Active
CC[C@]1(O)C[C@H]2CN(CCc3c([nH]c4ccccc34)[C@@](C(=O)OC)(c3cc4c(cc3OC)N(C=O)[C@H]3[C@@](O)(C(=O)OC)[C@H](OC(C)=O)[C@]5(CC)C=CCN6CC[C@]43[C@@H]65)C2)C1,–,–,–,–,inhibition (Canis lupus familiaris [15]): 50%
CC(=O)O[C@H]1C(=O)[C@@]2(C)[C@H]([C@H](OC(=O)c3ccccc3)[C@]3(O)C[C@H](OC(=O)[C@H](O)[C@@H](NC(=O)c4ccccc4)c4ccccc4)C(C)=C1C3(C)C)[C@]1(OC(C)=O)CO[C@@H]1C[C@@H]2O [PACLITAXEL],6,1210,7.6,6.4,inhibition (Tubulin (Homo sapiens) [16]): inactive
COc1ccc2c(c1)CCN2c1nc(C)nc2ccccc12,243,216,268,320,–
COc1ccc2c(c1)CCCN(c1nc(C)nc3ccccc13)C2,14600,14800,16700,19600,–
COc1ccc2c(c1)CCCCN2c1nc(C)nc2ccccc12,18,20,21,19,inhibition (Tubulin (Homo sapiens) [5]): 89%; inhibition (Tubulin (Homo sapiens) [6]): 46%; t1/2 (Liver microsome): 24.85 min; solubility [7]: 2.94 µg/mL; IC50 (Tubulin): 870 nM
Cc1nc(N2CCCc3cc(Br)ccc32)c2ccccc2n1,198,169,211,178,–
COc1ccc2c(c1)C(=O)CCN2c1nc(Cl)nc2ccccc12,31,33,27,28,–
COc1ccc2c(c1)N(C)C(=O)CN2c1nc(C)nc2ccccc12,22,25,19,17,Activity (Mus musculus [1]): Non-toxic; Activity (Mus musculus [2]): 2.28%; inhibition (Tubulin (Homo sapiens) [5]): 96%; inhibition in vivo at 4 mg/kg (MCF7): 51%; inhibition (Tubulin (Homo sapiens) [6]): 82%; t1/2 (Liver microsome): 22 min; solubility [7]: 4.2 µg/mL; IC50 (Tubulin): 1300 nM
COc1ccc2c(c1)CCN2c1nc(Cl)nc2ccccc12,165,197,233,227,–
